E coli WT exp: blocks growth of wild type E. coli BW25113 | OD600 absorbance | growth inhibition, % at 100 µM | 0.15% of 98,000 active | AID 710;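 active means growth inhibition above about 50% at one test dose, limit read from the data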;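 further: growth measured after 20 h incubation at 37 °C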
Ecoli tolC: blocks growth of E. coli BW25113 tolC mutant | OD615 | growth inhibition, % at 10 µM (by protocol) | 2.2% of 65,000 active;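 active means growth inhibition at or above a cutoff equal to the mean over every tested compound plus 3 SD, cut at about 60% in these data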;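 further: growth measured after 20 h incubation at 37 °C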
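Material: E. coli BW25113 ΔtolC::kan, tolC deletion mutant strain. Measure: percent growth inhibition. Schedule: 37 °C, 20 h exposure. Doses: single-point testing at 10 µM. Signal: A615 absorbance measurement. Buffer or medium: kanamycin-containing LB broth (50 µg/mL).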
CYP2C19 activ: cytochrome P450 2C19 (human) activation; P33261; recombinant CYP2C19, luciferin-H EGE luminescence; hits give high values; 0 = fully inhibited enzyme, 1 = untreated enzyme; activation factor at 5 µM; 96,000 tested, under 10 active;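 active means activation factor of at least 2 at 5 µM in the primary screen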;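 further: 0 = wells with 2.5 mM tranylcypromine and 1 = vehicle-only wells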
Target sequence (P33261 whole entry, looked up): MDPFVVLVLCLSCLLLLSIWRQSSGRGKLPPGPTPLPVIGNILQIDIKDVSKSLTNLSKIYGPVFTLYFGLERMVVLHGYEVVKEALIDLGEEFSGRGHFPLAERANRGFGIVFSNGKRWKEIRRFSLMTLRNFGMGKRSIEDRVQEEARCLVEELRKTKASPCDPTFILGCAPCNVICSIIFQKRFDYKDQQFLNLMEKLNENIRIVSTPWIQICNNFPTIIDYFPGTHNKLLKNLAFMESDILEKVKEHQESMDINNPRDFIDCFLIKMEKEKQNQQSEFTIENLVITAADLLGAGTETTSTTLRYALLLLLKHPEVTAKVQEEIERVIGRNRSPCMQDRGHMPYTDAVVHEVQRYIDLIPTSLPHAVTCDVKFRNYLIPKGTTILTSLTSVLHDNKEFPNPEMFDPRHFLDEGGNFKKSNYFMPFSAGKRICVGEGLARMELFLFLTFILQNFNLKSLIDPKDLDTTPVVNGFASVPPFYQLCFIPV
CYP2C9 inh: blocks human cytochrome P450 2C9; 20% of 96,000 active; inhibition, % at 5 µM; CYP2C9 Supersomes, luciferin-H conversion, luminescence;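 active means blocking of liver enzyme CYP2C9 beyond about 50% at 5 µM, limit read from the data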
CYP2C19 inhib: human CYP2C19 inhibition. CYP2C19 Supersomes, luciferin-H EGE luminescence, 30 min. 21% of 96,000 active. AID 778. inhibition, % at 5 µM;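 active means CYP2C19 inhibition above a set limit at 5 µM in the primary screen, cut at about 50% in these data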;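 further: plate controls were negative control wells for no effect and 2.5 mM tranylcypromine positive control for full effect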
CYP2C9 act: CYP2C9 (human) activation; recombinant CYP2C9, luciferin-H conversion, luminescence; hits give high values; factor 1 = untreated enzyme, 0 = blocked; activation factor at 5 µM; 1.4% of 96,000 active; P11712;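 active means activation factor of 2 or more for CYP2C9 at a 5 µM dose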;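 further: 0 = sulfaphenazole-blocked wells and 1 = vehicle-only wells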
Numbers without * were called inactive; . = not tested or not shown. Rows were chosen to be rich in hits. Some 29% of all compounds tested hit in one or more screens of this group.

SMILES | E coli WT exp | Ecoli tolC | CYP2C19 activ | CYP2C9 inh | CYP2C19 inhib | CYP2C9 act
CCCOc1ccccc1C1C(C(=O)OC)=CN(C(C)C)C=C1C(=O)OC | 6 | 17 | 0.1 | 87* | 89* | 0.1
N#CC1=C(N)N(c2ccc(Oc3ccccc3)cc2)C(=O)C1 | 14 | 14 | 0.5 | 52* | 46 | 0.5
CN(c1ccccc1C(=O)Nc1ccc(S(=O)(=O)N2CCCC2)cc1)S(C)(=O)=O | 3 | . | 0.9 | 64* | 8 | 0.4
O=C(O)CCSCc1ccccc1F | -4 | 4 | 1.2 | -5 | -20 | 1.1
O=S(=O)(c1ccc(C2=CSC3=NCCN23)cc1)N1CCOCC1 | -2 | -7 | 0.4 | 11 | 56* | 0.9
C=CCOc1nc(N(C)C)nc(N(C)C)n1 | 3 | -8 | 1.1 | -40 | -6 | 1.4
COC(=O)c1cc(Cl)c(NS(=O)(=O)c2ccccc2)cc1OC | -7 | 26 | 0.1 | 92* | 92* | 0.1
O=C(CCCC(=O)OCC(F)(F)C(F)F)Nc1nccs1 | 2 | 4 | 0.5 | 60* | 51* | 0.4
Cc1ccc(NC(=O)C(C)Sc2nnc(-c3cccnc3)o2)cc1 (stereo not given) | -5 | -23 | 0.9 | 8 | 9 | 0.9
N#Cc1cc([N+](=O)[O-])c(-n2nnc3ccccc32)c([N+](=O)[O-])c1 | -3 | . | 0.6 | 66* | 42 | 0.3
CCC(=O)Nc1ccc(C(=O)n2nc(C)cc2C)cc1 | -6 | -2 | 0.9 | -44 | 12 | 1.4
O=S(=O)(c1cccs1)N1CN(Cc2ccccc2)c2nc3ccccc3nc21 | -17 | . | 1.1 | 1 | -12 | 1
O=C(CSc1nc(Cc2ccccc2)nc2ccccc12)c1ccc2c(c1)OCCO2 | -4 | . | 0.9 | 89* | 8 | 0.1
COc1cc(C)c(Cl)cc1S(=O)(=O)NCCCN1CCOCC1 | -8 | . | 0.3 | -32 | 66* | 1.3
Cc1nc2ccc(S(=O)(=O)NC(C(=O)NCc3ccco3)C(C)C)cc2s1 (stereo not given) | -5 | -7 | 0.9 | 13 | 6 | 0.9
O=S(=O)(Nc1cccc(CCc2ccccn2)c1)c1ccc2ccccc2c1 | -17 | . | 0 | 27 | 99* | 0.7
CCCOc1ccc(S(=O)(=O)NCCN2CCOCC2)c2ccccc12 | 12 | 11 | 0 | 44 | 99* | 0.6
O=C(Cn1nnc(-c2ccc(Cl)cc2)n1)NC1CCN(Cc2ccccc2)CC1 | -13 | 0 | 0.8 | 20 | 16 | 0.8
O=C(Cn1nc(-c2ccc(Cl)cc2)ccc1=O)N1CCN(c2ccccc2)CC1 | -4 | -11 | 0.7 | 52* | 25 | 0.5
CCc1ccc(-c2cc(C(F)(F)F)n3nc(C(=O)Nc4c(C)nn(Cc5ccc(F)cc5)c4C)cc3n2)s1 | -13 | . | 0.6 | 70* | 42 | 0.3
CCSc1nnc(Cc2cc(=O)[nH]c(=O)[nH]2)n1-c1cc(C)ccc1C | 1 | -5 | 1.1 | -9 | -15 | 1.1
COc1ccc(NS(=O)(=O)c2ccc3oc4ccccc4c3c2)cn1 | -4 | 100* | 0 | 99* | 96* | 0
CCCCOCP(=O)(CCCC)COCCCC | -4 | -5 | 0.9 | 0 | 13 | 1
CCOc1ccc(NC(=O)CCNS(=O)(=O)c2cccs2)cc1 | 0 | . | 0.3 | -46 | 66* | 1.5
CCCn1nnnc1SCC(=O)Nc1ccc(F)cc1 | 4 | -10 | 0 | 19 | 96* | 0.8
SMILES | E coli WT exp | Ecoli tolC | CYP2C19 activ | CYP2C9 inh | CYP2C19 inhib | CYP2C9 act
O=C(Nc1ccc(N2CCCC2)cc1)c1ccc(Br)o1 | -15 | 8 | 0.4 | 10 | 61* | 0.9
CCOn1c(-n2nc(C)cc2C)nc2ccccc2c1=O | 2 | . | 0.4 | 6 | 63* | 0.9
O=C(Nc1ccc2c(c1)OCO2)[C@@H]1[C@@H]2C(=O)N(C3CCCCC3)C(=O)[C@@H]2C2c3ccccc3C=CN21 (stereo not given in full) | 2 | 17 | 1.1 | 8 | -8 | 0.9
CCn1c(N)c(C(=O)NC2CCCCC2)sc1=S | . | -11 | . | . | . | .
CC(C)=CCC(C)(C)C1OCCN1C(=O)Nc1ccccc1 (stereo not given) | -2 | 55 | 0 | 80* | 100* | 0.2
O=C(NCc1nc2ccccc2[nH]1)c1cccs1 | 17 | -4 | 0.5 | 17 | 47 | 0.8
CCc1ccc(N(C)S(=O)(=O)c2ccc3[nH]cc(C(=O)NCCN4CCOCC4)c(=O)c3c2)cc1 | -5 | . | 0.8 | 60* | 24 | 0.4
CS(=O)(=O)N(CC(=O)NCCSC1CCCCC1)c1ccc2c(c1)OCO2 | 1 | 1 | 0.3 | 56* | 70* | 0.4
